Screening data deposited in PubChem by several laboratories.
Pyk2 oligo antag: blocks oligomerization of human Pyk2 in cells. Q14289. Q293 cells, Pyk2 FERM NanoBiT luminescence; hits give low values. z-score (the deposit names both 25 µM and 10 µM). 99,000 compounds, 0.83% hits. AID 1347419;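 active = Z-score of -3 or lower, scaled per plate to the spread of control and sample wells; inactive = z-score above -3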;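 also: negative z-score means lost luminescence so less FERM oligomerization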
HUVEC prolif 384: human endothelial cell proliferation inhibition; HUVEC proliferation, CellTiter-Glo luminescence, 72 h; hits give low values; viability, % at 10 µM (by protocol); 86,000 compounds, 1.1% hits; AID 648;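 active = viability at or below 30%; inactive = viability above 30%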;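 also: 100% = median luminescence of DMSO-only cell control wells on each plate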
HCT116 PTEN-null: PTEN-deleted cell growth suppression; AID 827; HCT116 PTEN-null viability, CellTiter-Glo, 60 h; hits give low values; 140,000 compounds, 1.2% hits; viability, % at 10 µM;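 active = viability at or below a set limit, 4 SD under the median of all tested compounds, cut at about 3.7% in these data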;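 also: PTEN knockout HCT116 line with beta catenin targeted HCT116 as companion control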
HCT116 bCat-KO: beta-catenin-lacking colon tumor cell growth suppression | HCT116 beta-catenin knockout viability, CellTiter-Glo, 60 h; hits give low values | viability, % at 10 µM | 140,000 compounds, 1.5% hits | AID 818;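 active = viability at or under a set limit, the compound median less 4 SD, cut at about 6% in these data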;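 also: 0% = Hyamine 1622 control at 20 µM and 100% = untreated cell control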
Fibroblast inh: blocks proliferation of human lung fibroblasts | LL 47 human lung fibroblast viability, ATP luminescence; hits give low values | viability, % at 10 µM | 85,000 compounds, 1.1% hits | AID 719;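 active = viability at or below 50% in the single dose screen; inactive = viability above 50%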;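 also: compound exposure lasted 72 h before the ATP readout; 100% = median luminescence of untreated cell-only wells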
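test system = LL 47 human lung fibroblasts | amount = 1,150 fibroblasts seeded per well | medium = 15% FBS in IMEM | times = overnight cell rest, 72 h compound treatment at 37 °C | measured by = CellTiter-Glo luminescence measuring cellular ATP | read-out = viability percentage against median untreated-cell control | benchmarks = cell-only wells, no compound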
H69AR inhibit: blocks growth of human H69AR lung tumor cells; H69AR lung tumor viability, ATP luminescence, 72 h; hits give low values; viability, % at 10 µM; 85,000 compounds, 6% hits; AID 598;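 active = viability at or below 40%; inactive = viability above 40%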;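 also: multidrug resistant small cell line overexpressing MRP-1 efflux transporter; 100% = mean luminescence of untreated control wells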
Starred values were filed as active, the others as inactive; nt = not tested or not shown. The sample as a whole holds a higher share of hits than the screen did.

SMILES | Pyk2 oligo antag | HUVEC prolif 384 | HCT116 PTEN-null | HCT116 bCat-KO | Fibroblast inh | H69AR inhibit
c1ccc(-n2ncc3c(NCc4ccco4)ncnc32)cc1 | -1.2 | 73 | 58 | 55 | 92 | 28*
COCCNC(=O)CSc1nc2ccccc2c(=O)n1CC1CCCO1 (stereo not drawn) | 0.14 | 103 | 91 | 93 | 105 | 98
O=C1CC(c2cccs2)c2cc3c(cc2N1)OCCO3 (stereo not drawn) | 0.36 | 95 | 69 | 76 | 94 | 18*
COC(=O)c1ccccc1NC(=O)CSc1nc(-c2ccco2)cc(C(F)(F)F)n1 | -1.5 | 61 | 13 | 17 | 62 | 24*
COc1cc2c(=O)n(Cc3ccccc3)c(=O)n(CC(=O)C(C)(C)C)c2cc1OC | nt | 84 | nt | nt | 95 | 90
Cc1ccc2c(c1)nnn2C1CCN(CC(=O)Nc2ccc3c(c2)OCCO3)CC1 | -0.61 | 98 | 79 | 69 | 104 | 81
O=C1c2ccccc2NC(c2ccc(Cl)cc2Cl)N1Cc1ccccc1 (stereo not drawn) | -1.2 | 81 | 45 | 51 | 101 | 86
COC1=C(N)C(=O)c2nc(-c3nc(C(=O)O)c(C)c(-c4ccc(OC)c(OC)c4O)c3N)ccc2C1=O | nt | nt | 2.0* | 2.3* | nt | nt
Nc1nc(Cl)nc2c1ncn2[C@@H]1O[C@H](CO)[C@@H](O)[C@H]1O | nt | 45 | 58 | 31 | 78 | 18*
CC(C)CCNC(=O)c1cnn2c(C(F)(F)F)cc(-c3ccco3)nc12 | 0.74 | 86 | 59 | 66 | 97 | 56
O=C1CC(N(CCc2ccccc2)C(=S)Nc2ccccc2)C(=O)N1c1ccc(Br)cc1 (stereo not drawn) | nt | nt | 2.8* | 1.9* | nt | nt
O=C(CNc1ccccc1)N/N=C/c1ccc([N+](=O)[O-])o1 | -0.32 | nt | 4 | 2.6* | nt | nt
O=C(Cc1nn[nH]n1)c1ccccc1O | nt | nt | 104 | 92 | nt | nt
COc1ccc(OC)c(-c2cc(C3CCN(c4cc(Cl)nc(N)n4)CC3)[nH]n2)c1 | -2.1 | nt | 2.5* | 1.7* | nt | nt
CC1=CC(C)(C)Nc2ccc(OC(=O)c3ccco3)cc21 | -0.92 | nt | 1.3* | 1.6* | nt | nt
COc1cccc(-c2cc(C(=O)NCCc3ccccc3)no2)c1 | 1.2 | 108 | 90 | 97 | 114 | 87
CC(C)(CNC(=O)c1ccc([N+](=O)[O-])c(Cl)c1)CNC(=O)c1ccc([N+](=O)[O-])c(Cl)c1 | -0.78 | nt | 2.1* | 2.0* | nt | nt
CCN1CCCC1CNC(=O)C1CCN(Cc2nc(-c3cccc(Br)c3)oc2C)CC1 (stereo not drawn) | 0.1 | 18* | 6 | 4.7* | 29* | 52
CCCc1nn(C)c(C(=O)Nc2ccccc2)c1Cl | nt | nt | 101 | 97 | nt | nt
Cc1c(CN(C)C(=O)c2sc3cc(Cl)ccc3c2Cl)cnn1C | -1.5 | 21* | 24 | 15 | 100 | 77
CNC(=S)N/N=C(\C)c1ccc(N2CCOCC2)cc1 | nt | nt | 1.3* | 4.8* | nt | nt
O=C(NC(CSCc1ccccc1)C(=O)N/N=C/c1ccc(O)cc1O)c1ccc([N+](=O)[O-])cc1 (stereo not drawn) | -1.6 | 7.6* | 3.0* | 2.9* | 25* | 30*
Cc1ccc(-c2nnc3n2N=C(c2ccc(Br)cc2)CS3)cc1 | nt | 60 | 91 | 90 | 70 | 6.1*
Cc1cc(NCCCN2CCOCC2)n2ncc(-c3ccccc3)c2n1 | 0.06 | 83 | 87 | 87 | 86 | 26*
O=C(O)c1cn(-c2ccccc2)nc1-c1ccncc1 | 0.64 | 92 | 97 | 88 | 109 | 104
SMILES | Pyk2 oligo antag | HUVEC prolif 384 | HCT116 PTEN-null | HCT116 bCat-KO | Fibroblast inh | H69AR inhibit
Cc1cc(C)n(-c2nc3ccccc3c(=O)n2OCC(=O)OCc2ccccc2)n1 | 0.96 | 60 | 2.8* | 4.7* | 27* | 9.8*
O=S1(=O)c2ccccc2N=NN1Cc1ccc(Cl)cc1 | -0.91 | 21* | 103 | 97 | 6.2* | 1.1*
CCc1cc(OCCOCCN(C)C)ccc1Cl | nt | nt | 91 | 82 | nt | nt
CCN1CCCC1CN(Cc1cc2ccc(C)cc2[nH]c1=O)C(=S)Nc1ccccc1OC (stereo not drawn) | nt | nt | 95 | 88 | nt | nt
COc1ccc(OC)c(/C=C2\S/C(=N/NC(=O)c3ccc4ccccc4c3)NC2=O)c1 | nt | nt | 87 | 89 | nt | nt
CSc1c(SCc2ccccc2)cnn(-c2ccccc2)c1=O | -1.6 | nt | 85 | 93 | nt | nt
O=C(Cc1cccs1)OCC(=O)c1ccco1 | 1.2 | 92 | 97 | 89 | 92 | 81
Cn1cccc1CC(=O)NNC(=O)Nc1cccc(Cl)c1 | nt | nt | 100 | 89 | nt | nt
